Compound activity deposited in PubChem by several laboratories.
DNA FID counter = fluorescent intercalator displacement, NS3 helicase counter-screen; DNA fluorescent intercalator displacement, fluorescence; inhibition, % at 7.9 µM; hit rate 0.17% among 290,000; AID 1845; in the data active = inhibition above about 37%;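 note: higher means more ethidium bromide displaced from hairpin DNA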
HCV NS3 hel inh = inhibitors of Hepatitis C virus NS3 helicase; NS3 helicase DNA unwinding, Cy5 molecular beacon fluorescence; inhibition, % at 10.9 µM; hit rate 0.56% among 290,000;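 active = inhibition above the mean of all tested compounds plus 3 SD, set per campaign, cut at about 35% in these data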
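System: HCV NS3 helicase fragment; control set: DMSO and thioflavine S; technique: Cy5 fluorescence at 0 and 60 min, beacon hairpin quenching; reagent: beacon DNA duplex substrate plus ATP; replicates: singlicate; schedule: 1 h reaction at 25 °C, ATP-initiated; medium: MOPS buffer pH 6.5 with MgCl2, DTT, Tween20, BSA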
HSF-1 act = increases HSF-1 driven luciferase reporter signal; hit rate 1.7% among 300,000; activation, % at 9 µM; NIH3T3-HGL HSF-1 luciferase reporter, MG132, 8 h; 100% = twice DMSO control signal;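 active = mean replicate activation of at least 50% with a set share of replicates each reaching 50%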
HCV core dimer = blocks dimerization of HCV core protein | TR-FRET GST/Flag-core106 dimerization, 1536-well | inhibition, % at 5 µM | hit rate 0.33% among 300,000 | AID 1899;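 active = inhibition above the mean of all tested compounds plus 3 SD, set per screening campaign, cut at about 45% in these data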
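Test system: GST/Flag-tagged HCV core106 proteins; Medium: KF-containing HEPES buffer, pH 7.45, DTT, CHAPS, BSA; Times: compound-protein-antibody incubation 4 h at 22.5 °C; Detection: TR-FRET 671 and 617 nm emission; Benchmarks: wells lacking GST-core106 and wells with excess unlabelled core106.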
HSP90 refold inh = inhibitors of HSP90 luciferase refolding in rabbit reticulocyte lysate. luciferase refolding luminescence, 3 h. inhibition, % at 5.6 µM. hit rate 0.91% among 290,000. AID 1789;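 active = inhibition above the screen-wide mean plus 3 SD, computed separately per campaign, cut at about 16% in these data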;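 note: inhibitors lower the luminescence because luciferase stays unfolded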
HSF1 inhib = HSF1 inhibition; activity change, negative = inhibition, % at 7.5 µM (by protocol); AID 2098; NIH3T3-HGL HSE-luciferase, MG132-induced, luminescence 8 h; stronger effect = lower value; hit rate 0.77% among 300,000;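 active = more than half of replicate wells show activity change below -50%, luminescence cut by over half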;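 note: luciferase reports HSF-1 transcriptional activity via heat shock element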
Hits are given with their value. Rows were chosen to be rich in hits. Some 3.9% of all compounds tested hit in one or more screens of this group.

CCN1C(=O)c2cccc3c(S(=O)(=O)Nc4ccccc4)ccc1c23 was read as DNA FID counter inactive, HCV NS3 hel inh inactive, HSF-1 act 59, HCV core dimer inactive, HSP90 refold inh inactive and HSF1 inhib inactive.
O=C(CCS(=O)(=O)c1ccccc1)N(CCCN1CCOCC1)c1nc2ccc(F)cc2s1 was read as HSF-1 act 147, HCV core dimer inactive and HSF1 inhib inactive.
`S=C(Nc1ccc2nsnc2c1)NC1CCCCC1` gave DNA FID counter inactive, HCV NS3 hel inh inactive, HSF-1 act 82, HCV core dimer inactive, HSP90 refold inh inactive and HSF1 inhib inactive.
For Cc1ccc(NC(=O)C2C3CCCCC32)cc1[N+](=O)[O-] (centres undefined) the results were DNA FID counter inactive, HCV NS3 hel inh inactive, HSF-1 act inactive, HCV core dimer inactive, HSP90 refold inh inactive and HSF1 inhib inactive.
CCCCCN(C(=O)CCC(=O)OCC(=O)c1ccc(C(C)(C)C)cc1)c1c(N)n(CCCC)c(=O)[nH]c1=O was read as HSF-1 act 76, HCV core dimer inactive and HSF1 inhib inactive.
Clc1ccccc1CSc1ncn(-c2ccccc2)n1 was read as DNA FID counter inactive, HCV NS3 hel inh inactive, HSF-1 act 67, HCV core dimer inactive, HSP90 refold inh inactive and HSF1 inhib inactive.
`CN1CCN(C(=O)c2ccc(COc3ccc(C(C)(C)C)cc3)o2)CC1` gave DNA FID counter inactive, HCV NS3 hel inh inactive, HSF-1 act inactive, HCV core dimer inactive, HSP90 refold inh inactive and HSF1 inhib inactive.
CCOc1ccc(-c2nc3scc(-c4cccs4)c3c(=O)[nH]2)cc1 was read as DNA FID counter inactive, HCV NS3 hel inh inactive, HSF-1 act inactive, HCV core dimer inactive, HSP90 refold inh inactive and HSF1 inhib inactive.
Screening Cc1ccc(-c2csc3nc[nH]c(=O)c23)c(C)c1 returned DNA FID counter inactive, HCV NS3 hel inh inactive, HSF-1 act 95, HCV core dimer inactive, HSP90 refold inh inactive and HSF1 inhib inactive.
Screening CN(C)c1ccc(/C=N/NC(=O)CN2CCN(c3ccc(F)cc3)CC2)cc1 returned DNA FID counter inactive, HCV NS3 hel inh inactive, HSF-1 act inactive, HCV core dimer inactive, HSP90 refold inh inactive and HSF1 inhib inactive.
Screening CNC(=O)C1CC(=O)N(c2ccc(OCC(=O)N3CCCC3)cc2)C1 (centres undefined) returned DNA FID counter inactive, HCV NS3 hel inh inactive, HSF-1 act 54, HCV core dimer inactive, HSP90 refold inh inactive and HSF1 inhib inactive.
Screening Cc1ccc(S(=O)(=O)N2CCN(S(C)(=O)=O)C2)cc1 returned DNA FID counter inactive, HCV NS3 hel inh inactive, HSF-1 act inactive, HCV core dimer inactive, HSP90 refold inh inactive and HSF1 inhib -63.
For O=C(CSc1nnc(-c2ccc(F)cc2)o1)N1CCCC1 the results were DNA FID counter inactive, HCV NS3 hel inh inactive, HSF-1 act inactive, HCV core dimer inactive, HSP90 refold inh inactive and HSF1 inhib inactive.
For Cc1cc(C)cc(N(CC(=O)Nc2cc(C)ccc2C)S(=O)(=O)c2c(C)[nH]c(=O)[nH]c2=O)c1 the results were DNA FID counter inactive, HCV NS3 hel inh inactive, HSF-1 act inactive, HCV core dimer inactive, HSP90 refold inh inactive and HSF1 inhib inactive.
Cc1ccc(-c2csc3ncnc(SCC(N)=O)c23)cc1 was read as DNA FID counter inactive, HCV NS3 hel inh inactive, HSF-1 act inactive, HCV core dimer inactive, HSP90 refold inh inactive and HSF1 inhib inactive.
Screening Cc1ccc(NC(=O)Nc2ccccc2)nc1 returned HSF-1 act 54, HCV core dimer inactive and HSF1 inhib inactive.
O=C(Nc1cccc(Cl)c1)C1CCN(C(=O)c2cccs2)CC1 was read as DNA FID counter inactive, HCV NS3 hel inh inactive, HSF-1 act inactive, HCV core dimer inactive, HSP90 refold inh inactive and HSF1 inhib inactive.
Screening Nc1nc(NCCOCCO)nc(N2CCCCCC2)c1[N+](=O)[O-] returned DNA FID counter inactive, HCV NS3 hel inh inactive, HSF-1 act inactive, HSP90 refold inh inactive and HSF1 inhib inactive.
